# Only some compounds are listed: those with a hit (about 1.4% of all), similar ones and a draw of the others.
# HKDC1 inh: HKDC1 hexokinase inhibitors, primary screen, biochemical, fluorescence, uHTS. recombinant HKDC1, G6PDH/diaphorase resazurin coupled fluorescence. inhibition, % at 20 µM. 340,000 tested, 0.16% active. AID 493160, 2011;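 active means inhibition above about 35% when tested at 20 µM, limit read from the data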;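 further: plate controls were DMSO wells with enzyme for no effect and DMSO wells lacking enzyme for full effect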
# Target sequence (Q2TB90 whole entry, looked up): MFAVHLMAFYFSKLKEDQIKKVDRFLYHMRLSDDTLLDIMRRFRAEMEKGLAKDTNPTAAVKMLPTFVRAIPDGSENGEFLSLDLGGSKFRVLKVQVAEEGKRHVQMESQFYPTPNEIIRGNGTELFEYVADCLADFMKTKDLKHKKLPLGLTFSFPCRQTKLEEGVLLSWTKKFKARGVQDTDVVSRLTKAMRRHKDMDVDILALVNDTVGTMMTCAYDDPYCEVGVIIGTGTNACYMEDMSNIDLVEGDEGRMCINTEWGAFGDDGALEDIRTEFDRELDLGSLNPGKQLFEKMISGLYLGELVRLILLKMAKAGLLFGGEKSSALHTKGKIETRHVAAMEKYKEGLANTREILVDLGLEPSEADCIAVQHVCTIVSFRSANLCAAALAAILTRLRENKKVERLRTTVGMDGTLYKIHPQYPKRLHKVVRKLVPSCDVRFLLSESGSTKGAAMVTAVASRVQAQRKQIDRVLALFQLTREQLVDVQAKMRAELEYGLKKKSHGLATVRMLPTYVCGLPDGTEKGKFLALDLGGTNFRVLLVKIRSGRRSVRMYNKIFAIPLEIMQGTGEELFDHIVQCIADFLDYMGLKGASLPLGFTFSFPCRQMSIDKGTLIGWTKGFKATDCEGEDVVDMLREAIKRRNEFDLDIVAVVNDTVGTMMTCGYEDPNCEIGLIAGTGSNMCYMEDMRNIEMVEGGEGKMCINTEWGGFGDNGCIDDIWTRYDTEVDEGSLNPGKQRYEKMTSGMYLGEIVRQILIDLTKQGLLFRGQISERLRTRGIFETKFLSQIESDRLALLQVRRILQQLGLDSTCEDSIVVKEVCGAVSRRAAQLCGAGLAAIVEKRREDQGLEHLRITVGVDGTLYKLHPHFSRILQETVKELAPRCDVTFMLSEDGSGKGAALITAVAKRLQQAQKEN
#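 Material: recombinant HKDC1 hexokinase; Amount: HKDC1 at 5 µg/mL; Medium: Tris pH 8.0 buffer with MgCl2, Tween-20, BSA, BME; Schedule: 90 min reaction incubation at room temperature, dark; Technique: coupled resazurin fluorescence, excitation 525 nm, emission 613 nm.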
# APOBEC3G inh: APOBEC3G DNA deaminase inhibitors, primary screen, biochemical, fluorescence, single-stranded DNA substrate, uHTS; recombinant A3G, ssDNA deamination FAM/TAMRA fluorescence; inhibition, % at 20 µM; DNA dC->dU-editing enzyme APOBEC-3G (Homo sapiens), Q9HC16; 330,000 tested, 0.28% active; AID 493012, 2011;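 active means inhibition of at least 40% at 20 µM, with no more than 30% in the related APOBEC3A deaminase screen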;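 further: plate controls were DMSO wells with A3G for no effect and wells lacking A3G enzyme for full effect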
# hiPSC survival: enhancers of single-cell hiPSC survival, primary screen, ATPlite luminescence. AID 602274, 2012. 100% = ROCK inhibitor wells, 0% = DMSO. survival enhancement, % at 20 µM. 360,000 tested, 0.044% active; in the data active means survival enhancement above about 18%;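 further: cells exposed to compounds for 16 hours before the ATP read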
# PfG6PD inh: PfG6PD enzyme inhibitors, primary screen, biochemical, fluorescence intensity, uHTS. PfGluPho enzyme, NADPH resazurin-diaphorase fluorescence. inhibition, % at 20 µM. 350,000 tested, 0.78% active;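 active means inhibition reaching at least a set limit at 20 µM in the primary screen, cut at about 59% in these data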;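 further: 0% = DMSO wells with substrate and 100% = DMSO wells lacking glucose-6-phosphate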
# A3A deaminase: APOBEC3A ssDNA deaminase inhibitors, primary screen, selectivity assay for APOBEC3G inhibitor project, biochemical, FAM/TAMRA oligo cleavage fluorescence. DNA dC->dU-editing enzyme APOBEC-3A (Homo sapiens), P31941. AID 493011, 2011. 330,000 tested, 0.41% active. recombinant A3A, FAM/TAMRA ssDNA deamination fluorescence. inhibition, % at 20 µM;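 active means at least 40% inhibition at 20 µM here, with at most 30% in a related deaminase screen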;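 further: plate controls were A3A with DMSO for no effect and wells lacking A3A enzyme for full effect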
# PfGluPho conf: PfG6PD inhibitors, hit retest, confirmation, biochemical, fluorescence intensity, single concentration; shares compounds with PfG6PD inh; recombinant PfGluPho, NADPH-diaphorase-resazurin fluorescence; inhibition, % at 20 µM; 2,400 tested, 34% active; AID 504753, 2011;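 active means inhibition of at least 50% at 20 µM in any single replicate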;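 further: 0% = DMSO with substrate and 100% = DMSO lacking glucose-6-phosphate substrate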
# Diaphorase 10uM: diaphorase inhibitors and chemical oxidizers, confirmation, counter-screen for P. falciparum G6PD inhibitor project, biochemical, fluorescence intensity, 10 µM NADPH; shares compounds with PfG6PD inh; diaphorase-coupled resazurin reduction, NADPH 10 uM; inhibition, % at 20 µM; 820 tested, 39% active;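 active means average inhibition reaching 50% or more with the compound at 20 µM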;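 further: resorufin red fluorescence formed as diaphorase reduces resazurin using NADPH; 0% = DMSO with enzyme and 100% = DMSO without enzyme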
# Diaph ctr 30uM: diaphorase inhibitors and chemical oxidizers, confirmation, counter-screen for P. falciparum G6PD inhibitor project, biochemical, fluorescence intensity, 30 µM NADPH; shares compounds with PfG6PD inh; Diaphorase/resazurin coupled assay, resorufin fluorescence; 820 tested, 29% active; inhibition, % at 20 µM;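 active means inhibition averaging 50% or more, tested at 20 µM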;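 further: 0% = DMSO with enzyme and 100% = DMSO wells lacking diaphorase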
# An asterisk follows results filed as active; / = no result given.
SMILES,HKDC1 inh,APOBEC3G inh,hiPSC survival,PfG6PD inh,A3A deaminase,PfGluPho conf,others
Cc1cc(=O)[nH]c(N/N=C/c2ccccn2)n1,10,0,0,-30,0,/,
COc1ccccc1S(=O)(=O)N1CCN(S(=O)(=O)c2ccccc2C#N)CC1,1,0,0,-17,-2,/,
CN(C(=S)Nc1ccc(Oc2ccccc2)cc1)c1ccc(O)cc1,6,/,1,78*,/,11,
O=C1C(c2ccccc2)=[N+]([O-])c2ccccc21,25,-6,-2,61*,-1,12,
CCN(CC)CCn1c2ccccc2c(=O)c2c(O)ccc(O)c21,14,/,3,84*,/,98*,Diaphorase 10uM=31;Diaph ctr 30uM=30
Cc1ccc(Nc2nc(-c3ccc(S(=O)(=O)N4CCOCC4)cc3)cs2)cc1,-8,-5,0,59,-3,42,
Oc1ccc(C[C@H]2CNC(=S)N2C[C@H]2CCCN2C[C@H](Cc2ccccc2)N2C[C@H](Cc3ccccc3)N(CC3CCCCC3)C2=S)cc1,/,/,-1,/,/,/,
O=C1CC(N2CCN(c3ccc(O)cc3)CC2)C(=O)N1Cc1cccs1 (stereo not drawn),-2,22,-3,67*,-1,19,
O=C1N/C(=C/c2cccn2-c2ccc(F)cc2)C(=O)N1Cc1ccccc1F,-10,1,-1,-16,-3,/,
CC(=O)Nc1ccc2sn(-c3ccccc3)c(=O)c2c1,/,/,-3,126*,/,105*,Diaphorase 10uM=-12;Diaph ctr 30uM=11
CCOc1ccc(-n2c(N)c(C(=O)NCc3ccco3)sc2=S)cc1,-2,30,2,85*,3,31,
C[C@H](NC(=O)c1cc2c(cn1)[nH]c1ccccc12)C(=O)O,-16,37,0,98*,2,62*,Diaphorase 10uM=-4;Diaph ctr 30uM=-11
Nc1c(O)cccc1C(=O)O,21,2,4,108*,8,80*,Diaphorase 10uM=0;Diaph ctr 30uM=0
O=C1c2ccccc2-c2onc3ccc(NCc4ccco4)c1c23,23,-70,0,74*,-59,25,
O=C(/C=C/C(Cl)(Cl)Cl)Nc1ccc(Cl)cc1,2,/,-2,96*,/,18,
Cc1ccc2[nH]c(O)c(N=NC(=O)C(C)n3cnc4ccccc4c3=O)c2c1 (stereo not drawn),10,3,1,68*,1,50*,Diaphorase 10uM=68*;Diaph ctr 30uM=55*
CC(O)C(NS(=O)(=O)c1ccc(Cl)cc1)C(=O)OCCOc1ccc(F)cc1 (stereo not drawn),/,/,0,12,/,/,
COC(=O)CCCC1=CC2=CC(=O)C(C)(OC(=O)c3cccs3)C(=O)C2=CN1CCc1ccccn1 (stereo not drawn),21,-13,2,70*,-5,23,
COc1ccc(-c2nc3c(Cl)cc(C(F)(F)F)cn3c2Cc2ccsc2)cc1OC,/,/,0,/,/,/,
COc1ccc(OC)c(CNS(=O)(=O)c2c(C)nc3scc(C)n3c2=O)c1,4,-5,1,-1,-1,/,
Brc1cnc2nc[nH]c2c1,-3,-2,-1,14,2,/,
CC(OC(=O)CSc1ccc([N+](=O)[O-])cc1)C(=O)NCc1ccccc1 (stereo not drawn),5,24,0,66*,4,-24,
c1ccc2c(c1)nnn2Cc1nnc2sc(-c3ccc4c(c3)OCCO4)nn12,-5,39,5,51,3,/,
O=C(Nc1cccc(C(=O)O)c1)/C(=C/c1ccc([N+](=O)[O-])cc1)NC(=O)c1ccccc1,5,-8,-1,-14,-1,/,
O=C(CCC(=O)OCC(=O)c1ccc([N+](=O)[O-])cc1)Nc1ccccc1Cl,-7,-9,2,68*,-3,54*,Diaphorase 10uM=2;Diaph ctr 30uM=-3
SMILES,HKDC1 inh,APOBEC3G inh,hiPSC survival,PfG6PD inh,A3A deaminase,PfGluPho conf,others
COc1ccc(NC(=O)C2(C)Cc3c(-c4cccc(C(N)=O)c4)ccnc3O2)cc1 (stereo not drawn),/,/,3,/,/,/,
C[C@@H]1CCCCO[C@H](CN(C)C(=O)Nc2cccc3ccccc23)[C@@H](C)CN([C@H](C)CO)C(=O)c2cc(N(C)C)ccc2O1,/,/,-2,63*,/,3,
CCC(C(=O)NC1CCCC1)N(C(=O)c1snc(C(N)=O)c1N)c1ccc(C)cc1C (stereo not drawn),0,-6,0,5,-1,/,
COc1ccc(Cl)cc1NC(=O)c1cccc([N+](=O)[O-])c1O,15,/,-2,77*,/,57*,Diaphorase 10uM=42;Diaph ctr 30uM=38
Fc1ccc(-c2nc3ccc(Cl)cn3c2Cc2ccccc2)cc1,/,/,1,81*,/,-5,
[O-][N+]1=c2ccc(Nc3ccccc3)cc2=NC12CCCCC2,20,/,-3,61*,/,0,
CC1(C(=O)Nc2ccc(Cl)cc2)Cc2c(-c3cccc(C(F)(F)F)c3)ccnc2O1 (stereo not drawn),/,/,5,/,/,/,
Clc1cccc(-c2cc3nc4c(c(NCc5ccco5)n3n2)CCCC4)c1,7,-7,0,51,-1,/,
COc1cc(/C=N/O)cc(Br)c1OCc1ccc(Cl)cc1,7,5,1,81*,2,11,
COc1ccc(CN(CCCn2cnc3c(OC)ncnc32)CCCn2cnc3c(OC)ncnc32)cc1,/,/,3,1,/,/,
Clc1cc(Cl)cc(Nc2ccccc2CN(C/C=C/c2ccc3c(c2)OCO3)Cc2ccccc2)c1,/,/,4,-16,/,/,
CCOC(=O)c1ccccc1NS(=O)(=O)c1ccccc1,-1,-6,2,79*,-1,60*,Diaphorase 10uM=58*;Diaph ctr 30uM=54*
Nc1ccccc1SCC(=O)Nc1cccc2ccccc12,16,-3,-1,67*,2,10,
COc1ccc(S(=O)(=O)N=C2C=C(C)C(=O)C(C)=C2)cc1,11,-5,0,23,-3,/,
O=c1c2cc([N+](=O)[O-])ccc2sn1-c1ccccc1,/,/,-2,121*,/,105*,Diaphorase 10uM=12;Diaph ctr 30uM=17
CSc1nc(=S)cc(C)[nH]1,-6,21,0,70*,1,18,
O=[N+]([O-])c1cccc(-c2n[nH]c(=S)n2Cc2ccccc2)c1,13,29,2,20,-7,/,
CSc1ccc(CN2CCC2(C)C(=O)Nc2cnc3ccccc3c2)cc1 (stereo not drawn),/,/,-2,/,/,/,
CCOc1cc(C(=O)Nc2cc3c(cc2N2CCOCC2)n(C)c(=O)n3C)cc(OCC)c1OCC,-6,3,0,24,2,/,
